In ChEMBL document CHEMBL3244396, “Synthesis and antileukemic activity of 5-substituted 2,3-dihydro-6,7-bis(hydroxymethyl)-1H-pyrrolizine diesters” (J Med Chem, 1977):

Legend:
P388 [1] = assay: Antitumor activity against mouse P388 cells allografted in female CDF1 mouse assessed as change in body weight at 100 mg/kg, ip administered daily for 9 days as saline with Tween-80 solution starting 24 hrs after tumor inoculation; format: functional; settings: route intraperitoneal
Method in brief: (§1)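 Ascitic fluid carrying P388 cells was inoculated ip. Compound was given ip in nine daily doses, starting 24 h after inoculation, in Klucel (hydroxypropylcellulose) suspension or in saline with Tween-80. Body-weight difference (treated minus control) was recorded on day 5. Survival was scored as %T/C of median survival time, and 30-day survival counted as cure.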

Mus musculus [2] = assay: Toxicity in male CDF1 mouse allografted with mouse P388 cells assessed as animal survival at 25 mg/kg, ip administered daily for 9 days as saline with Tween-80 solution starting 24 hrs after tumor inoculation; format: organism-based; design: dose 25 mg/kg, route intraperitoneal; settings: in vivo
Method in brief: (§2)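 P-388 leukemia ascitic fluid implanted ip. Compound dosed ip in saline with Tween-80 vehicle, once daily for nine doses from 24 h after tumor inoculation. Acute toxicity scored as toxicity-day survivors per group. Survival was followed up to 30 days, with 30-day survival counted as "cure". Follows NCI screening protocols.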

P388 [3] = assay: Antitumor activity against mouse P388 cells allografted in male CDF1 mouse assessed as disease cures by measuring 30-days host survival at 6.25 mg/kg, ip administered daily for 9 days as saline with Tween-80 solution starting 24 hrs after tumor inoculation relative to control; format: functional; settings: route intraperitoneal
Method in brief: (§3)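 P388 ascitic cell inoculum given ip to CDF1 mice of the sex in each line. Nine daily ip doses in saline with Tween-80 as vehicle, starting 24 h after inoculation. Median survival time expressed as %T/C (>125 significant); "cure" defined as 30-day survival.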

P388 [4] = assay: Antitumor activity against mouse P388 cells allografted in female CDF1 mouse assessed as change in body weight at 400 mg/kg, ip administered daily for 9 days as saline with Tween-80 solution starting 24 hrs after tumor inoculation; format: functional; settings: route intraperitoneal; method in brief: as §1
P388 [5] = assay: Antitumor activity against mouse P388 cells allografted in female CDF1 mouse assessed as disease cures by measuring 30-days host survival at 12.5 mg/kg, ip administered daily for 9 days as saline with Tween-80 solution starting 24 hrs after tumor inoculation relative to control; format: functional; settings: route intraperitoneal; method in brief: as §3
P388 [6] = assay: Antitumor activity against mouse P388 cells allografted in female CDF1 mouse assessed as change in body weight at 50 mg/kg, ip administered daily for 9 days as saline with Tween-80 solution starting 24 hrs after tumor inoculation; format: functional; settings: route intraperitoneal; method in brief: as §1
P388 [7] = assay: Antitumor activity against mouse P388 cells allografted in male CDF1 mouse assessed as disease cures by measuring 30-days host survival at 25 mg/kg, ip administered daily for 9 days as saline with Tween-80 solution starting 24 hrs after tumor inoculation relative to control; format: functional; settings: route intraperitoneal; method in brief: as §3
P388 [8] = assay: Antitumor activity against mouse P388 cells allografted in male CDF1 mouse assessed as change in body weight at 50 mg/kg, ip administered daily for 9 days as saline with Tween-80 solution starting 24 hrs after tumor inoculation; format: functional; settings: route intraperitoneal; method in brief: as §1
P388 [9] = assay: Antitumor activity against mouse P388 cells allografted in female CDF1 mouse assessed as change in body weight at 200 mg/kg, ip administered daily for 9 days as saline with Tween-80 solution starting 24 hrs after tumor inoculation; format: functional; settings: route intraperitoneal; method in brief: as §1
P388 [10] = assay: Antitumor activity against mouse P388 cells allografted in female CDF1 mouse assessed as disease cures by measuring 30-days host survival at 6.25 mg/kg, ip administered daily for 9 days as saline with Tween-80 solution starting 24 hrs after tumor inoculation relative to control; format: functional; settings: route intraperitoneal; method in brief: as §3
Mus musculus [11] = assay: Toxicity in male CDF1 mouse allografted with mouse P388 cells assessed as animal survival at 12.5 mg/kg, ip administered daily for 9 days as saline with Tween-80 solution starting 24 hrs after tumor inoculation; format: organism-based; design: dose 12.5 mg/kg, route intraperitoneal; settings: in vivo; method in brief: as §2
P388 [12] = assay: Antitumor activity against mouse P388 cells allografted in female CDF1 mouse assessed as change in body weight at 6.25 mg/kg, ip administered daily for 9 days as saline with Tween-80 solution starting 24 hrs after tumor inoculation; format: functional; settings: route intraperitoneal; method in brief: as §1
P388 [13] = assay: Antitumor activity against mouse P388 cells allografted in male CDF1 mouse assessed as change in body weight at 6.25 mg/kg, ip administered daily for 9 days as saline with Tween-80 solution starting 24 hrs after tumor inoculation; format: functional; settings: route intraperitoneal; method in brief: as §1
Mus musculus [14] = assay: Toxicity in female CDF1 mouse allografted with mouse P388 cells assessed as animal survival at 6.25 mg/kg, ip administered daily for 9 days as saline with Tween-80 solution starting 24 hrs after tumor inoculation; format: organism-based; design: dose 6.25 mg/kg, route intraperitoneal; settings: in vivo; method in brief: as §2
P388 [15] = assay: Antitumor activity against mouse P388 cells allografted in male CDF1 mouse assessed as change in body weight at 12.5 mg/kg, ip administered daily for 9 days as saline with Tween-80 solution starting 24 hrs after tumor inoculation; format: functional; settings: route intraperitoneal; method in brief: as §1
P388 [16] = assay: Antitumor activity against mouse P388 cells allografted in male CDF1 mouse assessed as change in body weight at 25 mg/kg, ip administered daily for 9 days as saline with Tween-80 solution starting 24 hrs after tumor inoculation; format: functional; settings: route intraperitoneal; method in brief: as §1
P388 [17] = assay: Antitumor activity against mouse P388 cells allografted in female CDF1 mouse assessed as change in body weight at 25 mg/kg, ip administered daily for 9 days as saline with Tween-80 solution starting 24 hrs after tumor inoculation; format: functional; settings: route intraperitoneal; method in brief: as §1
Mus musculus [18] = assay: Toxicity in male CDF1 mouse allografted with mouse P388 cells assessed as animal survival at 6.25 mg/kg, ip administered daily for 9 days as saline with Tween-80 solution starting 24 hrs after tumor inoculation; format: organism-based; design: dose 6.25 mg/kg, route intraperitoneal; settings: in vivo; method in brief: as §2
Mus musculus [19] = assay: Toxicity in female CDF1 mouse allografted with mouse P388 cells assessed as animal survival at 12.5 mg/kg, ip administered daily for 9 days as saline with Tween-80 solution starting 24 hrs after tumor inoculation; format: organism-based; design: dose 12.5 mg/kg, route intraperitoneal; settings: in vivo; method in brief: as §2
P388 [20] = assay: Antitumor activity against mouse P388 cells allografted in female CDF1 mouse assessed as change in body weight at 12.5 mg/kg, ip administered daily for 9 days as saline with Tween-80 solution starting 24 hrs after tumor inoculation; format: functional; settings: route intraperitoneal; method in brief: as §1
Mus musculus [21] = assay: Toxicity in female CDF1 mouse allografted with mouse P388 cells assessed as animal survival at 25 mg/kg, ip administered daily for 9 days as saline with Tween-80 solution starting 24 hrs after tumor inoculation; format: organism-based; design: dose 25 mg/kg, route intraperitoneal; settings: in vivo; method in brief: as §2
P388 [22] = assay: Antitumor activity against mouse P388 cells allografted in male CDF1 mouse assessed as disease cures by measuring 30-days host survival at 12.5 mg/kg, ip administered daily for 9 days as saline with Tween-80 solution starting 24 hrs after tumor inoculation relative to control; format: functional; settings: route intraperitoneal; method in brief: as §3
Mus musculus [23] = assay: Toxicity in female CDF1 mouse allografted with mouse P388 cells assessed as animal survival at 200 mg/kg, ip administered daily for 9 days as saline with Tween-80 solution starting 24 hrs after tumor inoculation; format: organism-based; design: dose 200 mg/kg, route intraperitoneal; settings: in vivo; method in brief: as §2
Mus musculus [24] = assay: Toxicity in female CDF1 mouse allografted with mouse P388 cells assessed as animal survival at 400 mg/kg, ip administered daily for 9 days as saline with Tween-80 solution starting 24 hrs after tumor inoculation; format: organism-based; design: dose 400 mg/kg, route intraperitoneal; settings: in vivo; method in brief: as §2
P388 [25] = assay: Antitumor activity against mouse P388 cells allografted in female CDF1 mouse assessed as disease cures by measuring 30-days host survival at 25 mg/kg, ip administered daily for 9 days as saline with Tween-80 solution starting 24 hrs after tumor inoculation relative to control; format: functional; settings: route intraperitoneal; method in brief: as §3

**Q.** With CCNC(=O)OCc1c(COC(=O)NCC)c(-c2ccc(Cl)c(Cl)c2)n2c1CCC2 as the molecule, how does the Activity (P388 [1]) read?
**A.** The Activity was -3 g.

**Q.** What about the Activity (Mus musculus [2]) of the same molecule?
**A.** The Activity was “Non-toxic”.

**Q.** And the T/C (P388 [3])?
**A.** The T/C was 168%.

**Q.** What about the Activity (P388 [4]) of the same molecule?
**A.** Its Activity is -1.4 g.

**Q.** And the T/C (P388 [5])?
**A.** Its T/C is 170%.

**Q.** And the Activity (P388 [6])?
**A.** The Activity was -4.4 g.

**Q.** What about the T/C (P388 [7]) of the same molecule?
**A.** Its T/C is 165%.

**Q.** What about the Activity (P388 [8]) of the same molecule?
**A.** Its Activity is -8 g.

**Q.** What about the Activity (P388 [9]) of the same molecule?
**A.** The Activity was -1.4 g.

**Q.** And the T/C (P388 [10])?
**A.** Its T/C is 154%.

**Q.** And the Activity (Mus musculus [11])?
**A.** Its Activity is “Non-toxic”.

**Q.** And the Activity (P388 [12])?
**A.** Its Activity is -1.8 g.

**Q.** What about the Activity (P388 [13]) of the same molecule?
**A.** Its Activity is -2.1 g.

**Q.** And the Activity (Mus musculus [14])?
**A.** The Activity was “Non-toxic”.

**Q.** What about the Activity (P388 [15]) of the same molecule?
**A.** The Activity was -2.5 g.

**Q.** What about the Activity (P388 [16]) of the same molecule?
**A.** Its Activity is -4.4 g.

**Q.** What about the Activity (P388 [17]) of the same molecule?
**A.** Its Activity is -2.4 g.

**Q.** What about the Activity (Mus musculus [18]) of the same molecule?
**A.** The Activity was “Non-toxic”.

**Q.** And the Activity (Mus musculus [19])?
**A.** The Activity was “Non-toxic”.

**Q.** And the Activity (P388 [20])?
**A.** Its Activity is -1.8 g.

**Q.** What about the Activity (Mus musculus [21]) of the same molecule?
**A.** The Activity was “Non-toxic”.

**Q.** What about the T/C (P388 [22]) of the same molecule?
**A.** The T/C was 168%.

**Q.** And the Activity (Mus musculus [23])?
**A.** Its Activity is “Toxic”.

**Q.** What about the Activity (Mus musculus [24]) of the same molecule?
**A.** Its Activity is “Toxic”.

**Q.** What about the T/C (P388 [25]) of the same molecule?
**A.** The T/C was 103%.
